Reference: ChEMBL document CHEMBL1139925, “Synthesis and topoisomerase poisoning activity of A-ring and E-ring substituted luotonin A derivatives” (2007)

Tests used:
Assay type in all cases: functional
MCF7 [1] = experiment: Growth inhibition of MCF7 cells after 4 days; details: Homo sapiens, MCF7, 96 h
Procedure, shortened: (§1)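 Adherent lines (HeLa S3 in MEM/7% FCS; MCF7 and ADR-Res) seeded at 2 · 10^3 cells per well. After one day, compounds in DMSO were diluted in culture medium over a 5-point range and added. Cells stained with 0.2% crystal violet in 20% ethanol for 1 h, washed, solubilized in 10% acetic acid, A570 read. GI50 = concentration giving 50% growth inhibition versus control.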

CCRF-CEM = experiment: Growth inhibition of human CEM cells by Alamar blue assay
Procedure, shortened: (§2)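 Leukemia lines (CEM, topo I-mutant CEM/C2, HL60, topo II-mutant MX2) seeded in 96-well plates. HL60/MX2 were kept in RPMI1640 with 10% FCS, 10 mM Hepes and 2 mM glutamine. After one day, DMSO-dissolved compounds were diluted in medium over a 5-point range and added. GI50 = concentration giving 50% growth inhibition versus control.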

[2] = Growth inhibition of topoisomerase 2 mutated mitoxantrone-resistant MX2 cells by Alamar blue assay; details: Homo sapiens; procedure, shortened: as §2
MCF7 [3] = experiment: Growth inhibition of adriamycin-resistant MCF7 cells after 4 days; details: Homo sapiens, MCF7, 96 h; procedure, shortened: as §1
HeLa = experiment: Growth inhibition of HeLa cells after 4 days; details: Homo sapiens, 96 h; procedure, shortened: as §1
HL-60 [4] = experiment: Ratio of GI50 for mitoxantrone-resistant human MX2 cells to GI50 for human HL60 cells
Procedure, shortened: (§3)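 Relative resistance index from GI50 values in paired 5-point growth inhibition assays run in parallel: GI50 in the mutant line (CEM/C2 or MX2) divided by GI50 in its parental line (CEM or HL60).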

CEM/C2 [5] = experiment: Growth inhibition of topoisomerase 1 mutated CEM/C2 cells by Alamar blue assay; details: Homo sapiens; procedure, shortened: as §2
HL-60 [6] = experiment: Growth inhibition of human HL60 cells by Almar blue assay; procedure, shortened: as §2
CEM/C2 [7] = experiment: Ratio of GI50 for camptothecin-resistant human CEM/C2 cells to GI50 for human CEM cells; procedure, shortened: as §3

SMILES | GI50 (MCF7 [1]) | GI50 (CCRF-CEM) | GI50 (MCF7 [3]) | GI50 (HeLa) | GI50 (HL-60 [6]) | GI50 [2] | RatioGI50 (HL-60 [4]) | GI50 (CEM/C2 [5]) | RatioGI50 (CEM/C2 [7])
O=c1c2ccccc2nc2n1Cc1cc3c(CN4CCOCC4)c(O)ccc3nc1-2 | > 20 µM |  | > 20 µM | > 20 µM |  |  |  |  | 
O=c1c2ccccc2nc2n1Cc1cc3cc(O)ccc3nc1-2 [10-HYDROXYLUOTONIN A] | > 20 µM |  | > 20 µM | > 10 µM |  |  |  |  | 
COc1ccc2nc3c(cc2c1)Cn1c-3nc2ccccc2c1=O [10-METHOXYLUOTONIN A] | > 20 µM |  | > 20 µM | > 10 µM |  |  |  |  | 
CC(=O)Nc1cccc2c(=O)n3c(nc12)-c1nc2ccccc2cc1C3 [16-ACETAMIDOLUOTONIN A] | > 20 µM |  | > 20 µM | > 20 µM |  |  |  |  | 
O=c1c2cccnc2nc2n1Cc1cc3ccccc3nc1-2 [16-AZALUOTONIN A] | > 20 µM |  | > 20 µM | > 20 µM |  |  |  |  | 
COc1cccc2c(=O)n3c(nc12)-c1nc2ccccc2cc1C3 [16-METHOXYLUOTONIN A] | > 20 µM |  | > 20 µM | 12 µM |  |  |  |  | 
COc1cc2nc3n(c(=O)c2cc1OC)Cc1cc2ccccc2nc1-3 [17,18-DIMETHOXYLUOTONIN A] | > 20 µM |  | > 20 µM | > 10 µM |  |  |  |  | 
CC[C@@]1(O)C(=O)OCc2c1cc1n(c2=O)Cc2cc3ccccc3nc2-1 [CAMPTOTHECIN] | 0.01 µM | 0.002 µM | 0.01 µM | 0.01 µM | 0.03 µM | 0.02 µM |  | > 1 µM | >500
O=C1c2c(O)ccc(O)c2C(=O)c2c(NCCNCCO)ccc(NCCNCCO)c21 [MITOXANTRONE] |  |  |  |  | 0.01 µM | 0.13 µM | 13 |  | 

Further lines, with some results ahead:

GI50 (MCF7 [1]) | GI50 (CCRF-CEM) | GI50 (MCF7 [3]) | GI50 (HeLa) | GI50 (HL-60 [6]) | SMILES | GI50 [2] | RatioGI50 (HL-60 [4]) | GI50 (CEM/C2 [5]) | RatioGI50 (CEM/C2 [7])
3 µM | 3 µM | 4 µM | 2 µM | 4 µM | CCN(CC)CCOc1ccc2nc3c(cc2c1)Cn1c-3nc2ccccc2c1=O | 10 µM | 2.5 | 7 µM | 2
2 µM | 3 µM | 4 µM | 2 µM | 4 µM | CN(C)CCOc1ccc2nc3c(cc2c1)Cn1c-3nc2ccccc2c1=O | 9 µM | 2 | 7 µM | 2
13 µM | 30 µM | > 20 µM | 10 µM | 20 µM | CN(C)Cc1c(O)ccc2nc3c(cc12)Cn1c-3nc2ccccc2c1=O | > 40 µM | >2 | > 40 µM | >1.5
2 µM | 6 µM | 3 µM | 2 µM | 15 µM | Nc1cccc2c(=O)n3c(nc12)-c1nc2ccccc2cc1C3 [16-AMINOLUOTONIN A] | > 40 µM | >2.5 | > 40 µM | >7
10 µM |  | 13 µM | > 10 µM |  | O=c1c2cccc(Cl)c2nc2n1Cc1cc3ccccc3nc1-2 [16-CHLOROLUOTONIN A] |  |  |  | 
10 µM | 9 µM | > 20 µM | 6 µM | > 40 µM | O=c1c2cc(O)c(O)cc2nc2n1Cc1cc3ccccc3nc1-2 [17,18-DIHYDROXYLUOTONIN A] | > 40 µM |  | > 40 µM | >4
> 1 µM |  | > 1 µM | > 1 µM |  | CCc1c2c(nc3ccc(OC(=O)N4CCC(N5CCCCC5)CC4)cc13)-c1cc3c(c(=O)n1C2)COC(=O)[C@]3(O)CC [IRINOTECAN] |  |  |  | 
3 µM | ≥ 40 µM | 5 µM | 3 µM |  | O=c1c2ccccc2nc2n1Cc1cc3ccccc3nc1-2 [LUOTONIN A] |  |  | > 40 µM | 
0.05 µM |  | 0.04 µM | 0.03 µM |  | CC[C@@]1(O)C(=O)OCc2c1cc1n(c2=O)Cc2cc3c(CN(C)C)c(O)ccc3nc2-1 [TOPOTECAN] |  |  |  | 
